{"source": "paper PMC5816172", "about": "(Proceedings of the National Academy of Sciences of the …, 2018)", "key": {"[1]": {"tested_on": "NLRP3 inflammasome", "assay": "IL-1β release from freshly obtained human blood neutrophils", "type": "cell-based", "conditions": "primary human neutrophils", "in_short": "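Freshly obtained human blood neutrophils were stimulated with LPS and ATP with test compound at 0.1, 1 and 10 µM. Supernatant IL-1β was measured by ELISA, and mature 17 kDa IL-1β by Western blot. IL-1β precursor was measured in the cell lysates. Data are mean ± SEM of cells from three healthy donors.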"}, "[2]": {"assay": "Human pharmacokinetic study, single oral dose", "type": "in vivo", "conditions": "for Cmax: both, human, plasma, po; for T½ el (plasma elimination half-life): fasted, mean, N=5", "in_short": "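Phase 1 study in fasted healthy subjects given a single oral dose of 100, 300 or 1,000 mg (n = 5 per dose group). Plasma concentration–time profiles were used to derive group mean Cmax and mean plasma elimination half-life.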"}, "[3]": {"assay": "Human safety study", "type": "in vivo", "in_short": "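Phase 1 study in 35 healthy subjects receiving single oral doses or 8 consecutive daily doses of up to 1,000 mg. Monitoring covered treatment-emergent and non-treatment-emergent adverse events and vital signs. Serum lipids, urinalysis, liver function enzymes and acute phase proteins were compared with baseline in each cohort.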"}, "[4]": {"tested_on": "Fyn", "assay": "Phosphoarray assay in HMDM", "type": "cell-based, human", "conditions": "LPS/nigericin, 10 µM, one donor"}, "[5]": {"tested_on": "NF-κB", "assay": "Flow cytometry of phosphokinases in spleen cells from treated mice", "type": "in vivo, mouse", "in_short": "(§1)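 Mice were given test compound or saline vehicle. Spleen-derived CD11b+CD3− cells were analysed either fresh (steady state) or after 30 min of in vitro LPS stimulation. Phosphorylation of NF-κB, IκB, IKK and IRAK4 was assessed by flow cytometry. Data are mean ± SEM.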"}, "[6]": {"assay": "Human pharmacokinetic study, repeated daily oral dosing for 8 d", "type": "in vivo", "conditions": "for Cmax: both, human, plasma, oral", "in_short": "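Fasted healthy subjects received repeated daily oral doses of 100, 300 or 1,000 mg for 8 d. Plasma concentrations were followed on day 1 and day 8. Group mean maximum concentration and elimination half-life were determined on day 8.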"}, "[7]": {"tested_on": "mice challenged with LPS-induced systemic inflammation", "assay": "In vivo LPS challenge", "design": "species or system mouse", "in_short": "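Male C57BL/6J mice (22–26 g) received 200 mg/kg in 200 µL saline i.p. every 12 h × 5, or saline alone. One hour after the last dose: LPS (E. coli 055:B5) 5 mg/kg i.p., killed 2 h later. Peritoneal lavage with 10 mL cold PBS, spun 1,000 × g, 5 min. Spleen, lung, liver and quadriceps homogenates spun 13,000 × g, 20 min, 4 °C; cytokines normalised to total protein. n = 7–8 per group.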"}, "[8]": {"tested_on": "Src", "assay": "Phosphoarray assay in HMDM", "type": "cell-based, human", "conditions": "LPS/nigericin, 10 µM, one donor"}, "[9]": {"tested_on": "IRAK4", "assay": "Flow cytometry of phosphokinases in spleen cells from treated mice", "type": "in vivo, mouse", "in_short": "as §1"}, "[10]": {"conditions": "fresh CD11b+CD3- spleen cells, mice 200 mg/kg i.p. x5, vs vehicle"}, "[11]": {"conditions": "spleen cells from treated mice, LPS 30 min ex vivo"}, "[12]": {"conditions": "200 mg/kg i.p. every 12 h for five doses, 2 h after i.p. LPS 5 mg/kg"}, "[13]": {"conditions": "200 mg/kg i.p. x5, 2 h after LPS, organ homogenates"}}, "note": "“Also recorded” adds a separate entry of the source."}
{"smiles": "CS(=O)(=O)CCC#N", "note": "[OLT1177]", "values": [{"measurement": "total intracellular pool of the IL-1β precursor", "setting": "[1]; LPS/ATP", "value": "without affecting"}, {"measurement": "release of IL-1β", "setting": "[1]; LPS/ATP, 0.1, 1, and 10 µM", "value": "prevented"}, {"measurement": "Cmax", "setting": "[2]; 100 mg", "value": 2700, "unit": "ng/mL"}, {"measurement": "Cmax", "setting": "[2]; 300 mg", "value": 9800, "unit": "ng/mL"}, {"measurement": "Cmax", "setting": "[2]; 1000 mg", "value": 32000, "unit": "ng/mL"}, {"measurement": "mean peak plasma level", "setting": "[2]; single oral dose 100 mg", "value": 20.3, "unit": "µM"}, {"measurement": "T½ el (plasma elimination half-life)", "setting": "[2]; single oral dose 100 mg", "value": 23.0, "unit": "h"}, {"measurement": "mean peak plasma level", "setting": "[2]; single oral dose 300 mg", "value": 73.6, "unit": "µM"}, {"measurement": "mean peak plasma level", "setting": "[2]; single oral dose 1,000 mg", "value": 240.3, "unit": "µM"}, {"measurement": "T½ el (plasma elimination half-life)", "setting": "[2]; single oral dose 1000 mg", "value": 24.2, "unit": "h"}, {"measurement": "subjects reporting treatment-emergent adverse events", "setting": "[3]; all cohorts incl. placebo, 100-1,000 mg single and multiple dose", "value": "Seven of 35 subjects"}, {"measurement": "relationship of reported AEs to OLT1177 (investigator)", "setting": "[3]; all cohorts, each resolved spontaneously", "value": "unrelated"}, {"measurement": "hematologic or coagulation values vs baseline", "setting": "[3]; any time during the study", "value": "No significant changes"}, {"measurement": "overall safety / toxicities in healthy humans", "setting": "[3]; oral doses up to 1,000 mg each day for 8 d", "value": "neither adverse effects nor biochemical or hematological changes; also recorded: safe and well-tolerated; also recorded: no clinical, hematological, or organ toxicities observed"}, {"measurement": "physical examination vs predrug examination", "setting": "[3]; subjects exposed to OLT1177", "value": "no change"}, {"measurement": "reduction in Fyn phosphorylation", "setting": "[4]", "value": 35, "unit": "%"}, {"measurement": "steady-state constitutive phosphorylated NFκB", "setting": "[5]; [10]", "value": "significantly reduced"}, {"measurement": "phosphorylated NF-κB after in vitro LPS", "setting": "[5]; [11]", "value": "significant reduction"}, {"measurement": "mean maximum plasma concentration at steady state", "setting": "[6]; 100 mg/d for eight consecutive days", "value": 36.0, "unit": "µM"}, {"measurement": "mean maximum plasma concentration at steady state", "setting": "[6]; 300 mg/d for eight consecutive days", "value": 118.6, "unit": "µM"}, {"measurement": "mean maximum plasma concentration at steady state", "setting": "[6]; 1,000 mg/d for eight consecutive days", "value": 310.9, "unit": "µM"}, {"measurement": "Cmax", "setting": "[6]; 100 mg", "value": 4800, "unit": "ng/mL"}, {"measurement": "Cmax", "setting": "[6]; 300 mg", "value": 15800, "unit": "ng/mL"}, {"measurement": "Cmax", "setting": "[6]; 1000 mg", "value": 41400, "unit": "ng/mL"}, {"measurement": "reduction of peritoneal fluid CXCL1", "setting": "[7]; [12]", "value": 30, "unit": "%"}, {"measurement": "reduction of peritoneal fluid IL-6", "setting": "[7]; [12]", "value": 44, "unit": "%"}, {"measurement": "reduction of peritoneal fluid myeloperoxidase (MPO)", "setting": "[7]; [12]", "value": 80, "unit": "%"}, {"measurement": "TNFα content in lung, liver, spleen, and skeletal muscle", "setting": "[7]; [13]", "value": "no significant changes"}, {"measurement": "total IL-1β content in lung, liver, spleen, and skeletal muscle", "setting": "[7]; [13]", "value": "significantly decreased"}, {"measurement": "reduction in Src activation (phosphorylation)", "setting": "[8]", "value": 26, "unit": "%"}, {"measurement": "steady-state phosphorylated IRAK4", "setting": "[9]; [10]", "value": "no statistically significant changes"}, {"measurement": "phosphorylated IRAK4 after in vitro LPS", "setting": "[9]; [11]", "value": "no change"}]}
